Assay results: ChEMBL document CHEMBL4382192, “Discovery of a potent dual ALK and EGFR T790M inhibitor” (Eur J Med Chem, 2017)

How the values were obtained:
[1] = target: Dual specificity tyrosine-phosphorylation-regulated kinase 2 (Homo sapiens) (UniProt Q92630); test: Binding affinity to wild-type human full length DYRK2 (M1 to S528 residues) expressed in mammalian expression system assessed as residual binding level at 1 uM by Kinomescan method relative to control
[2] = target: Serine/threonine-protein kinase ICK (Homo sapiens) (UniProt Q9UPZ9); test: Binding affinity to wild-type human partial length ICK (M1 to P314 residues) expressed in mammalian expression system assessed as residual binding level at 1 uM by Kinomescan method relative to control
[3] = target: Tyrosine-protein kinase Lck (Homo sapiens) (UniProt P06239); test: Binding affinity to wild-type human partial length LCK (R207 to P509 residues) expressed in bacterial expression system assessed as residual binding level at 1 uM by Kinomescan method relative to control
[4] = target: Mitogen-activated protein kinase 14 (Homo sapiens) (UniProt Q16539); test: Binding affinity to wild-type human full length p38-alpha (M1 to S360 residues) expressed in bacterial expression system assessed as residual binding level at 1 uM by Kinomescan method relative to control
[5] = target: Ribosomal protein S6 kinase alpha-5 (Homo sapiens) (UniProt O75582); test: Binding affinity to wild-type human partial length C-terminal RPS6KA5 kinase domain 2 (V390 to T718 residues) expressed in bacterial expression system assessed as residual binding level at 1 uM by Kinomescan method relative to control
[6] = target: Tyrosine-protein kinase JAK3 (Homo sapiens) (UniProt P52333); test: Binding affinity to wild-type human partial length JAK3 JH1 catalytic domain (I781 to S1124 residues) expressed in mammalian expression system assessed as residual binding level at 1 uM by Kinomescan method relative to control
[7] = Metabolic stability in mouse liver microsomes assessed as parent compound remaining at 1 uM after 30 mins in presence of NADPH by LC/MS/MS analysis; format: ADME, Microsome; conditions: read-out: Stability
In short: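 Compound at 1 μM final with 0.5 mg/mL microsomal protein in 100 mM phosphate buffer pH 7.4 at 37 °C, started by adding an NADPH-regenerating system. Reactions were quenched with cold acetonitrile at 0 and 30 min and spun down. Supernatant was analysed by LC-MS/MS. The 0-min sample, quenched before NADPH addition, was set as 100%, and percent parent remaining came from peak areas.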

[8] = target: STE20-like serine/threonine-protein kinase (Homo sapiens, UniProt Q9H2G2); test: Inhibition of recombinant full length GST-tagged human SLK expressed in baculovirus expression system by LanthaScreen assay
[9] = target: Casein kinase I isoform delta (Homo sapiens) (UniProt P48730); test: Binding affinity to wild-type human full length CSNK1D (M1 to K409 residues) expressed in bacterial expression system assessed as residual binding level at 1 uM by Kinomescan method relative to control
[10] = target: Tyrosine-protein kinase Fes/Fps (Homo sapiens) (UniProt P07332); test: Binding affinity to wild-type human partial length FES (I527 to R822 residues) expressed in bacterial expression system assessed as residual binding level at 1 uM by Kinomescan method relative to control
[11] = system: Hepatocyte growth factor receptor (Homo sapiens), P08581 [Y1235D]; test: Binding affinity to human partial length MET Y1235D mutant (D1010 to S1367 residues) expressed in bacterial expression system assessed as residual binding level at 1 uM by Kinomescan method relative to control
In short: (§1)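 Kinome-wide selectivity panel run by the KINOMEscan method, with the test compound at a single concentration of 1 μM. Wild-type and mutant kinases were profiled in the same screen.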

[12] = system: Phosphatidylinositol 4,5-bisphosphate 3-kinase catalytic subunit alpha isoform (Homo sapiens), P42336 [I800L]; test: Binding affinity to human partial length PIK3CA I800L mutant (R108 to N1068 residues) expressed in mammalian expression system assessed as residual binding level at 1 uM by Kinomescan method relative to control
[13] = target: Citron Rho-interacting kinase (Homo sapiens) (UniProt O14578); test: Binding affinity to wild-type human partial length CIT (M68 to E432 residues) expressed in bacterial expression system assessed as residual binding level at 1 uM by Kinomescan method relative to control
[14] = target: Serine/threonine-protein kinase Nek1 (Homo sapiens) (UniProt Q96PY6); test: Binding affinity to wild-type human partial length NEK1 (M1 to K278 residues) expressed in bacterial expression system assessed as residual binding level at 1 uM by Kinomescan method relative to control
[15] = system: Mast/stem cell growth factor receptor Kit (Homo sapiens), P10721 [UNDEFINED MUTATION]; test: Binding affinity to human partial length KIT V559D/V654 double mutant (Y545 to D952 residues) expressed in bacterial expression system assessed as residual binding level at 1 uM by Kinomescan method relative to control; in short: as §1
[16] = target: Serine/threonine-protein kinase BRSK1 (Homo sapiens) (UniProt Q8TDC3); test: Binding affinity to wild-type human partial length BRSK1 (M1 to E754 residues) expressed in bacterial expression system assessed as residual binding level at 1 uM by Kinomescan method relative to control
[17] = target: Protein kinase C delta type (Homo sapiens) (UniProt Q05655); test: Binding affinity to wild-type human partial length PRKCD (Q328 to D676 residues) expressed in bacterial expression system assessed as residual binding level at 1 uM by Kinomescan method relative to control
[18] = target: Receptor-type tyrosine-protein kinase FLT3 (Homo sapiens) (UniProt P36888); test: Binding affinity to wild-type human partial length autoinhibited FLT3 (H564 to Y969 residues) expressed in mammalian expression system assessed as residual binding level at 1 uM by Kinomescan method relative to control
[19] = target: Dual specificity tyrosine-phosphorylation-regulated kinase 1A (Homo sapiens) (UniProt Q13627); test: Binding affinity to wild-type human partial length DYRK1A (H129 to S509 residues) expressed in mammalian expression system assessed as residual binding level at 1 uM by Kinomescan method relative to control
[20] = system: Phosphatidylinositol 4,5-bisphosphate 3-kinase catalytic subunit alpha isoform (Homo sapiens), P42336 [H1047Y]; test: Binding affinity to human partial length PIK3CA H1047Y mutant (R108 to N1068 residues) expressed in mammalian expression system assessed as residual binding level at 1 uM by Kinomescan method relative to control
[21] = target: Ribosomal protein S6 kinase alpha-2 (Homo sapiens) (UniProt Q15349); test: Binding affinity to wild-type human partial length N-terminal RSK3 kinase domain 1 (M1 to Q385 residues) expressed in bacterial expression system assessed as residual binding level at 1 uM by Kinomescan method relative to control
[22] = target: Serine/threonine-protein kinase 32A (Homo sapiens) (UniProt Q8WU08); test: Binding affinity to wild-type human full length YANK1 (M1 to L396 residues) expressed in mammalian expression system assessed as residual binding level at 1 uM by Kinomescan method relative to control

Chain of Tyrosine-protein kinase JAK3 (Homo sapiens) (P52333 whole entry, the tested form may be a part): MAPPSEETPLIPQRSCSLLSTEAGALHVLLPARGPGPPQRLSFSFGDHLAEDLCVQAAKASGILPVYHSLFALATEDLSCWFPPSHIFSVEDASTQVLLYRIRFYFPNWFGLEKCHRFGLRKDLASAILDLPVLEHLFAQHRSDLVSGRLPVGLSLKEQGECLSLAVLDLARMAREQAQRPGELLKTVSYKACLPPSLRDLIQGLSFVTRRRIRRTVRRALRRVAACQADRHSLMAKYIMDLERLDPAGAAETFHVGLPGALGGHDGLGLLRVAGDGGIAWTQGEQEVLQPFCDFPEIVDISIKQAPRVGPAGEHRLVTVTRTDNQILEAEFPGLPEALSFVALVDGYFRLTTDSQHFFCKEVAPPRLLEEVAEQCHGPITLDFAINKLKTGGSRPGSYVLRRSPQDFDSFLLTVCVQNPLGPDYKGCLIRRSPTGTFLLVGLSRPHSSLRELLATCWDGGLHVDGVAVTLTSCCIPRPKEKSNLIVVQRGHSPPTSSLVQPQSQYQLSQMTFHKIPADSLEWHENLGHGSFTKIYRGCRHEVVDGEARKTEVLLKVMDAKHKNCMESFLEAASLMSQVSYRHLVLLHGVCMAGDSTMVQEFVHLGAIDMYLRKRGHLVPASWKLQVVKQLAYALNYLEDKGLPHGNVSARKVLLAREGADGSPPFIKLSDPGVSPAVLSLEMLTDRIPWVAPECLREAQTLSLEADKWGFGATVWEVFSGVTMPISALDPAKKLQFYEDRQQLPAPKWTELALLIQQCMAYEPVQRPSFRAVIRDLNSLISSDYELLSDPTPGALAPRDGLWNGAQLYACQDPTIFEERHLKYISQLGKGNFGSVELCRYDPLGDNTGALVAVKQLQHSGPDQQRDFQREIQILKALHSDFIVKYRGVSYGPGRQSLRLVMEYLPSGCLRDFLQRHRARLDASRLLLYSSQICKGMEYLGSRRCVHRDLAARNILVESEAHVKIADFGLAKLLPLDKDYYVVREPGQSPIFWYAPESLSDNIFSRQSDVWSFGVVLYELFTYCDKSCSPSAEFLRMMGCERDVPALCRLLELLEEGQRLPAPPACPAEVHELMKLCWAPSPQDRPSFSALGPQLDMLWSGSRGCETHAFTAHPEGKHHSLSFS
Chain of Mitogen-activated protein kinase 14 (Homo sapiens) (Q16539 whole entry, the tested form may be a part): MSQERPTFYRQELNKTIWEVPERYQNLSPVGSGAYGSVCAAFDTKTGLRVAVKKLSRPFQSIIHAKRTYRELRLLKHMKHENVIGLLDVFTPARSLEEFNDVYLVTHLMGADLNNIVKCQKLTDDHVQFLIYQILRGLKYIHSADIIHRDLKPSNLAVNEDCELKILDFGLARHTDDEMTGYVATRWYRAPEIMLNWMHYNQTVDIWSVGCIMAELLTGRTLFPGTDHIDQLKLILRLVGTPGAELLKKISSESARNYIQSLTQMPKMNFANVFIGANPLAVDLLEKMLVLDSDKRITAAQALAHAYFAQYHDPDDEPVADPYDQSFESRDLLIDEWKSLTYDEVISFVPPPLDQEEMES
Chain of Ribosomal protein S6 kinase alpha-5 (Homo sapiens) (O75582 whole entry, looked up, the tested form may be a part): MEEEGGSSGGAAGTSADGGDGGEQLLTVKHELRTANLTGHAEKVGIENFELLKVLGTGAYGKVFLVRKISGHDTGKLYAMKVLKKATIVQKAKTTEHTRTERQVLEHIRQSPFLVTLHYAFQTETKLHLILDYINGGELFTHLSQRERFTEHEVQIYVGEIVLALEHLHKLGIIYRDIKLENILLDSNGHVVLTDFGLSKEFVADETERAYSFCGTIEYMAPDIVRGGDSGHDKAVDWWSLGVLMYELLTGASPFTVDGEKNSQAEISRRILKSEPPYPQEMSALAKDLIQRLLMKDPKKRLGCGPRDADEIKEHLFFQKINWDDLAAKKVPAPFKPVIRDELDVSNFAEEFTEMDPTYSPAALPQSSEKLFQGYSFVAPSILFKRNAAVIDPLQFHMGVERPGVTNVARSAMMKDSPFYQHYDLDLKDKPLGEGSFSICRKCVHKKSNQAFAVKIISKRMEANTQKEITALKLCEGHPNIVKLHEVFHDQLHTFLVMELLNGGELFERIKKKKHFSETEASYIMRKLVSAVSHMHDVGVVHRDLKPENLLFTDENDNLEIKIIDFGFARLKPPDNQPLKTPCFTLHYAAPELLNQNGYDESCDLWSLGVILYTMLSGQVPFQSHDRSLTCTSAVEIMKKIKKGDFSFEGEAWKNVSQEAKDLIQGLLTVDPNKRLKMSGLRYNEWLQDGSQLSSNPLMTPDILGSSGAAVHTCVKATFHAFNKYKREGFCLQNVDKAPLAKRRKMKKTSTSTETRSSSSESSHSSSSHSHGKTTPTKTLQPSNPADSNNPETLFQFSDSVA
Chain of Dual specificity tyrosine-phosphorylation-regulated kinase 2 (Homo sapiens) (Q92630 whole entry, the tested form may be a part): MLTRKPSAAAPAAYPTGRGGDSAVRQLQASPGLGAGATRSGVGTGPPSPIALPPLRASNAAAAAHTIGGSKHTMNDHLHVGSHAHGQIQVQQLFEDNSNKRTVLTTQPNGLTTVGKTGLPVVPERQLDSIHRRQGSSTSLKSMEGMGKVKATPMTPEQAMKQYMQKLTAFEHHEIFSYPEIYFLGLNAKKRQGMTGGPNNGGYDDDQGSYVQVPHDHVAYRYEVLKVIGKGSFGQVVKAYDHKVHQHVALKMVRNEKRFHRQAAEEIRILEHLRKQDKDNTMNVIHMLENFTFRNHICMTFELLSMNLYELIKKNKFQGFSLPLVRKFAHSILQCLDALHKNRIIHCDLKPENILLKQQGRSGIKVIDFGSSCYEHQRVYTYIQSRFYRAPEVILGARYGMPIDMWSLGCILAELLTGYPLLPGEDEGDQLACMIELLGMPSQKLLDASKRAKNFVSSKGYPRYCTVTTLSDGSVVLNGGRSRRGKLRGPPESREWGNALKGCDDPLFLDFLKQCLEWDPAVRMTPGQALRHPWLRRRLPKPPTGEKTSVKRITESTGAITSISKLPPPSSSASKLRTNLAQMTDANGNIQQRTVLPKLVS
Chain of Serine/threonine-protein kinase Nek1 (Homo sapiens) (Q96PY6 whole entry, the tested form may be a part): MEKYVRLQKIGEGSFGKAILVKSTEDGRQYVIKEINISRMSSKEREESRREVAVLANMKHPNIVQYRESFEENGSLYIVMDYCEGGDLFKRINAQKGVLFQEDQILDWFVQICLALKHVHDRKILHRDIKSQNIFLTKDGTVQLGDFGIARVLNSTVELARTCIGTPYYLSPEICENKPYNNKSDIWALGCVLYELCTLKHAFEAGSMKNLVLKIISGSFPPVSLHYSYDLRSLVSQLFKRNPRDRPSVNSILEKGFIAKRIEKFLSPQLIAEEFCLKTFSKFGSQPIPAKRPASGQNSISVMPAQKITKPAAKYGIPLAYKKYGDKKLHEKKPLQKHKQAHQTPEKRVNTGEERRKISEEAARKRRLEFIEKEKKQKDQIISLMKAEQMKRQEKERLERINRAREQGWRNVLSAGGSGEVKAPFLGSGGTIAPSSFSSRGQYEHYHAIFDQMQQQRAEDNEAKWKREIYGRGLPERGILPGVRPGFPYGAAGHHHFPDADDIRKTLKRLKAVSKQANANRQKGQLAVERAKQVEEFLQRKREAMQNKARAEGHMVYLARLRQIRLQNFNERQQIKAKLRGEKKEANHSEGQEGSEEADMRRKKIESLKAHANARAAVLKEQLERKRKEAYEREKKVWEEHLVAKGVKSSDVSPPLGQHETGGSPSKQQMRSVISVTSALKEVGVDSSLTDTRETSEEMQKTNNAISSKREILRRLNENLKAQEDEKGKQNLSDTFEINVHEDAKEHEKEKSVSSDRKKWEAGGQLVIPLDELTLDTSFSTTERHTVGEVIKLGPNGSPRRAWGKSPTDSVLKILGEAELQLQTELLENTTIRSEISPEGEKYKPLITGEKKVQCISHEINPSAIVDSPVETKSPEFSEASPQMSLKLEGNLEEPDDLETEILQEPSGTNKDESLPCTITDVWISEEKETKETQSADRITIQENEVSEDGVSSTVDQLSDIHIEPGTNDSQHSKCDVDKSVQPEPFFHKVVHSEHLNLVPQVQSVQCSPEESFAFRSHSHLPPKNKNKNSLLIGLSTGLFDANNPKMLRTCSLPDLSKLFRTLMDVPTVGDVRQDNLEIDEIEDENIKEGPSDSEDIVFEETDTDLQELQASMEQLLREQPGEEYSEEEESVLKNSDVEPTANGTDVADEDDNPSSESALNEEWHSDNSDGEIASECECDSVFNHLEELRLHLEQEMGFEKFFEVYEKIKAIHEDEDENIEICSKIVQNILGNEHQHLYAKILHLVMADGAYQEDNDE
Chain of Serine/threonine-protein kinase BRSK1 (Homo sapiens) (Q8TDC3 whole entry, the tested form may be a part): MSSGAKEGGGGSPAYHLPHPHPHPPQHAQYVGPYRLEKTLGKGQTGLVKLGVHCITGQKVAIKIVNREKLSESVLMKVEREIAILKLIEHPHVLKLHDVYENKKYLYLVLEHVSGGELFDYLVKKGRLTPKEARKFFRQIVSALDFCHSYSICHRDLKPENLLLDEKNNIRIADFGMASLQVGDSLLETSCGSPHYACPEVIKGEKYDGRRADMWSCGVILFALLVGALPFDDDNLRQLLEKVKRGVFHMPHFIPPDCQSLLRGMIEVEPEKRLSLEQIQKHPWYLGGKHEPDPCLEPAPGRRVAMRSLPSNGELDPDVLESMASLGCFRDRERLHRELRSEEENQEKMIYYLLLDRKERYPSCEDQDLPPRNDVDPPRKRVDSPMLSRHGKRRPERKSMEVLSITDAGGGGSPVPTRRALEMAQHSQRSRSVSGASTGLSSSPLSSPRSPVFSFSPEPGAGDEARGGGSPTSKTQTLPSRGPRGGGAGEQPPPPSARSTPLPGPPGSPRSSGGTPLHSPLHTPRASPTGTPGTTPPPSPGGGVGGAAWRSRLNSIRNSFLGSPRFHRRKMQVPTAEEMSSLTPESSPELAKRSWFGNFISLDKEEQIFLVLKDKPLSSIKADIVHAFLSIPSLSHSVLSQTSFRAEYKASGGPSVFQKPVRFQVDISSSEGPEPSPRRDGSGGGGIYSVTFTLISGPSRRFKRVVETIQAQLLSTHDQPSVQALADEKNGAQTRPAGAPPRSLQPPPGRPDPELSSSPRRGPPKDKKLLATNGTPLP

## C=CC(=O)Nc1cc(Nc2ncc(Cl)c(Nc3ccccc3S(=O)(=O)C(C)C)n2)c(OC)cc1N(C)CCN(C)C
[1]
  Activity: 100%
[2]
  Activity: 65%
[3]
  Activity: 14%
[4]
  Activity: 92%
[5]
  Activity: 64%
[6]
  Activity: 0%
[7]
  remaining at 0.5 h, 1 µM: 12%
[8]
  IC50: 58 nM
[9]
  Activity: 82%
[10]
  Activity: 1.4%
[11]
  Activity: 62%
[12]
  Activity: 81%
[13]
  Activity: 99%
[14]
  Activity: 68%
[15]
  Activity: 57%
[16]
  Activity: 49%
[17]
  Activity: 64%
[18]
  Activity: 85%
[19]
  Activity: 71%
[20]
  Activity: 100%
[21]
  Activity: 5.6%
[22]
  Activity: 2.3%
